ChEMBL document CHEMBL1137329, “In silico-guided target identification of a scaffold-focused library: 1,3,5-triazepan-2,6-diones as novel phospholipase A2 inhibitors” (J Med Chem, 2006)
Active and inactive are the calls of the source. No cut-off for these calls is given here.

What was measured:
[1] = biological target: T1, Phospholipase A2 group V (Homo sapiens) (UniProt P39877); assay: Inhibition of human group 5 sPLA2 at 30 uM
T1 sequence (whole entry): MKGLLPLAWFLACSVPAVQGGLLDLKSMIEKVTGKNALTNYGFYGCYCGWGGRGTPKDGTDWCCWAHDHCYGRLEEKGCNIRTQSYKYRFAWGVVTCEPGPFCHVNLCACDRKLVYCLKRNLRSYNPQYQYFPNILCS
How it was run: (§1)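 Recombinant human sPLA2 expressed in E. coli, at 40 pM for group V or 20 pM for group X, preincubated with inhibitor 10 min (15 min in legends). Buffer is 100 mM Tris pH 8.0, 10 mM CaCl2, 0.1% BSA. Substrate is E. coli membranes carrying 100,000 dpm 3H-oleate phospholipids, 15 min at room temperature. Reaction stopped with EDTA/fatty-acid-free BSA and centrifuged; supernatant radioactivity counted. Single 30 µM or concentration series for IC50; at least three experiments.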

[2] = biological target: T2, Group 10 secretory phospholipase A2 (Homo sapiens) (UniProt O15496); assay: Inhibition of human group 10 sPLA2 at 30 uM; how it was run: as §1
T2 sequence (whole entry): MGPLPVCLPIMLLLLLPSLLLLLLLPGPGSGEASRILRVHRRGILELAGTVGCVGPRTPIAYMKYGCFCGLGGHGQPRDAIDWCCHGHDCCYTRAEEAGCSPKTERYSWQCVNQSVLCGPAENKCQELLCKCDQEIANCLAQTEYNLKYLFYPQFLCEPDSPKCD

[3] = biological target: T3, Phospholipase A2 group V (Homo sapiens, UniProt P39877); assay: Inhibition of human group 5 sPLA2; how it was run: as §1
T3 sequence (P39877 whole entry): T1 sequence (whole entry)

[4] = biological target: T4, Group 10 secretory phospholipase A2 (Homo sapiens, UniProt O15496); assay: Inhibition of human group 10 sPLA2; how it was run: as §1
T4 sequence (O15496 whole entry): T2 sequence (whole entry)

[5] = biological target: T5, Sulfotransferase 1E1 (Homo sapiens, UniProt P49888); assay: Inhibition of human estrogen sulfotransferase
T5 sequence (P49888 whole entry): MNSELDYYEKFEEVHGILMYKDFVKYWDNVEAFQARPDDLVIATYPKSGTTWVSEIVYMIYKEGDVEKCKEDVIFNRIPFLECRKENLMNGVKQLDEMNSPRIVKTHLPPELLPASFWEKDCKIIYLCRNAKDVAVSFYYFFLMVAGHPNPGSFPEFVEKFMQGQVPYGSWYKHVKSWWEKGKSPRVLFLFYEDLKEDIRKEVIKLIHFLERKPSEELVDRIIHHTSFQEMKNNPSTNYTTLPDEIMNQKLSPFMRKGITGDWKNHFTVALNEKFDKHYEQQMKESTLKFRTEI

[6] = biological target: T6, Thymidine kinase (Human alphaherpesvirus 1) (UniProt Q9QNF7); assay: Inhibition of Herpes simplex virus type 1 thymidine kinase
T6 sequence (whole entry): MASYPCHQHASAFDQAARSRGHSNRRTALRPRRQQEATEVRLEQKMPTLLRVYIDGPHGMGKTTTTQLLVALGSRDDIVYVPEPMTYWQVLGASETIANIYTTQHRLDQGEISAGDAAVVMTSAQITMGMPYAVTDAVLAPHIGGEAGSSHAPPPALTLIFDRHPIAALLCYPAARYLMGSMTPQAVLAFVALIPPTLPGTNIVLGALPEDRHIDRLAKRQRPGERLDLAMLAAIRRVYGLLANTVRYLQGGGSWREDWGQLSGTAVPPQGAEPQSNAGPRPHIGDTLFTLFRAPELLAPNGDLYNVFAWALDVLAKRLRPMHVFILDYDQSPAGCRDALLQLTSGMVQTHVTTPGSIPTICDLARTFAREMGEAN

[7] = organism: Homo sapiens; assay: Inhibition of methionine aminopeptidase
[8] = biological target: T7, Purine nucleoside phosphorylase (Homo sapiens) (UniProt P00491); assay: Inhibition of human purine nucleoside phosphorylase
T7 sequence (whole entry): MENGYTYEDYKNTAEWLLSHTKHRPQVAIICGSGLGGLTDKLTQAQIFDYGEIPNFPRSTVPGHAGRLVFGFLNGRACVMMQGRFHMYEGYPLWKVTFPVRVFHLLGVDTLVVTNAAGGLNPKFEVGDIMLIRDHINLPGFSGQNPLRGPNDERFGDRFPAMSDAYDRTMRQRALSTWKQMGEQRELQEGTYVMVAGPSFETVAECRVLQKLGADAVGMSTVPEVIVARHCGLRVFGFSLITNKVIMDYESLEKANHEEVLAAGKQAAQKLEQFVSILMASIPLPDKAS

[9] = biological target: T8, Group 3 secretory phospholipase A2 (Homo sapiens) (UniProt Q9NZ20); assay: Inhibition of human group 3 sPLA2 at 10 uM
T8 sequence (whole entry): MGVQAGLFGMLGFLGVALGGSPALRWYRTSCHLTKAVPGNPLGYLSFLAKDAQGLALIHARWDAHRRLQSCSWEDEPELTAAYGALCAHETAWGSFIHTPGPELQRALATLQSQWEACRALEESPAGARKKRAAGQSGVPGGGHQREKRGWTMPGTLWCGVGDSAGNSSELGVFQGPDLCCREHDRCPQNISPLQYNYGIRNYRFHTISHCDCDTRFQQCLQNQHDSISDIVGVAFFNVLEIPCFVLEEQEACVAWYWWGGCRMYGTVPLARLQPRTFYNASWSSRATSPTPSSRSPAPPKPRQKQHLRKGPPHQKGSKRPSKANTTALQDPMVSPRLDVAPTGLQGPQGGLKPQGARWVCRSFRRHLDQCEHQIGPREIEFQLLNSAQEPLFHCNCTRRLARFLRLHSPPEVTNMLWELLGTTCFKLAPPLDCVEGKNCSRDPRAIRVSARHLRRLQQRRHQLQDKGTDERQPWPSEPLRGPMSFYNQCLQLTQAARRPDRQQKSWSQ
How it was run: (§2)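 Human group III sPLA2 catalytic domain made in Drosophila S2 cells. Inhibitor at 10 or 100 µM preincubated 10 min with enzyme in Tris pH 8.0 buffer with 10 mM CaCl2 and 0.1% BSA. Then 15 min room-temperature hydrolysis of 3H-oleate-labelled E. coli membranes. Stopped with EDTA and fatty-acid-free BSA; supernatant counts after centrifugation.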

[10] = biological target: T8, Group 3 secretory phospholipase A2 (Homo sapiens); assay: Inhibition of human group 3 sPLA2 at 100 uM; how it was run: as §2
[11] = biological target: Phospholipase A2 (Homo sapiens) (UniProt P04054); assay: Inhibition of human group 1B sPLA2 at 30 uM
Sequence of Phospholipase A2 (Homo sapiens) (P04054 23-148 limits assumed): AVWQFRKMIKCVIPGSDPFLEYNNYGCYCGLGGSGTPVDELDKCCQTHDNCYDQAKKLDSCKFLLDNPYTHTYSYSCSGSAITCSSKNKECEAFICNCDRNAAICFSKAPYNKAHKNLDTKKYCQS
How it was run: (§3)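 Recombinant human group IB or IIA sPLA2 from E. coli, enzyme level set for linear hydrolysis. Preincubated 10 min with inhibitor at 30 µM in 100 mM Tris pH 8.0, 10 mM CaCl2, 0.1% BSA. 3H-oleate-labelled E. coli membrane substrate added for 15 min at room temperature. Stopped with EDTA/BSA, centrifuged at 14000g, released radioactivity counted; expressed as percent inhibition.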

[12] = biological target: T9, Phospholipase A2, membrane associated (Homo sapiens) (UniProt P14555); assay: Inhibition of human group 2A sPLA2 at 30 uM; how it was run: as §3
T9 sequence (whole entry): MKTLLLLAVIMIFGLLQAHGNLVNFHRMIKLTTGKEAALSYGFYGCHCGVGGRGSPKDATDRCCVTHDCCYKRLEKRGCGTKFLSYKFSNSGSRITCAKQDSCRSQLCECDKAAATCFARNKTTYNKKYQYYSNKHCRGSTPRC

[13] = biological target: T10, Purine nucleoside phosphorylase (Toxoplasma gondii, UniProt Q2HXR2); assay: Inhibition of Toxoplasma gondii purine nucleoside phosphorylase
T10 sequence (Q2HXR2 whole entry): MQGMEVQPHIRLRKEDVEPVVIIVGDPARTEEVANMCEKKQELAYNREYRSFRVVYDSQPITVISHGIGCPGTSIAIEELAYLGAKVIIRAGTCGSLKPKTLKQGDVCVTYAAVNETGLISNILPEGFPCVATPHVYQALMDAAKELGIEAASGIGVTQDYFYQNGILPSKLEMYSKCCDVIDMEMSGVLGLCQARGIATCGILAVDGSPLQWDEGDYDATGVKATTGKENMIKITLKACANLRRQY

SMILES | inhibition [1] | Activity [5] | Activity [6] | Activity [7] | Activity [8] | Activity [9] | Activity [10] | other results
CN1CN(C/C=C/C(=O)O)C(=O)N[C@@H](Cc2ccccc2)C1=O | > 70% | – | – | – | – | – | – | inhibition [2]: > 70%; IC50 [3]: 12 µM; IC50 [4]: 10 µM
CC(C)[C@@H]1NC(=O)N(Cc2ccccc2)CN(C)C1=O | > 70% | – | – | – | – | – | – | inhibition [2]: > 70%
CN1C(=O)[C@H](Cc2ccccc2)NC(=O)N[C@@H]1Cc1ccccc1 | > 70% | – | – | – | – | – | – | IC50 [3]: 11 µM; IC50 [4]: 13 µM
C[C@@H]1NC(=O)NC2Cc3ccccc3CN2C1=O (stereo partly drawn) | – | Not Active | inactive | inactive | inactive | inactive | inactive | –
COC(=O)CN1CN(C)C(=O)[C@H](Cc2ccccc2)NC1=O | > 70% | – | – | – | – | – | – | –
CN1CN(C/C=C/C(=O)OC(C)(C)C)C(=O)N[C@@H](Cc2ccccc2)C1=O | – | – | – | – | – | – | – | inhibition [2]: > 70%
CC(C)[C@@H]1NC(=O)N(CC(=O)OC(C)(C)C)CN(C)C1=O | > 70% | – | – | – | – | – | – | inhibition [2]: > 70%; IC50 [3]: 12 µM; IC50 [4]: 11 µM
CC(C)C[C@@H]1NC(=O)NCN(C)C1=O | – | Not Active | inactive | inactive | inactive | inactive | inactive | –
CC(C)(C)OC(=O)CN1C(=O)N[C@@H](Cc2ccc3ccccc3c2)C(=O)N2CCC[C@@H]12 | > 70% | – | – | – | – | – | – | –
CN1CN(CC(=O)O)C(=O)N[C@@H](Cc2ccccc2)C1=O | – | Not Active | inactive | inactive | inactive | inactive | inactive | Activity [11]: inactive; inhibition [12]: 25%
O=C1N[C@@H](Cc2ccccc2)C(=O)N2C[C@H](OCc3ccccc3)C[C@H]2N1 | – | Not Active | inactive | inactive | inactive | inactive | inactive | Ki [13]: 8 µM
CC(C)(C)OC(=O)CN1C(=O)N[C@@H](Cc2ccccc2)C(=O)N2CCC[C@@H]12 | > 70% | – | – | – | – | – | – | –
CN1CN(CC(=O)OC(C)(C)C)C(=O)N[C@@H](Cc2ccc3ccccc3c2)C1=O | > 70% | – | – | – | – | – | – | –
CC(C)(C)OC(=O)CN1C(=O)N(CC(=O)OC(C)(C)C)[C@@H](Cc2ccccc2)C(=O)N2CCC[C@H]21 | – | – | – | – | – | – | – | inhibition [2]: > 70%
O=C1N[C@@H](Cc2ccccc2)C(=O)N2C[C@H](O)C[C@H]2N1 | – | Not Active | inactive | inactive | inactive | inactive | inactive | –
CN1CN(CCCC(N)=O)C(=O)N[C@@H](Cc2ccccc2)C1=O | > 70% | – | – | – | – | – | – | –
CN1CN(CC(=O)O)C(=O)N(CC(=O)O)[C@@H](Cc2ccccc2)C1=O | > 70% | – | – | – | – | – | – | –
CN1CNC(=O)N[C@@H](CN)C1=O | – | Not Active | inactive | inactive | inactive | inactive | inactive | –
CN1CN(CCCC(=O)O)C(=O)N[C@@H](Cc2ccccc2)C1=O | > 70% | – | – | – | – | – | – | inhibition [2]: > 70%
O=C1[C@@H]2Cc3ccccc3CN2C(=O)N[C@@H]2CCCN12 | – | Not Active | inactive | inactive | inactive | inactive | inactive | –
CN1CN(CC(=O)OC(C)(C)C)C(=O)N(CC(=O)OC(C)(C)C)[C@@H](Cc2ccccc2)C1=O | > 70% | – | – | – | – | – | – | IC50 [3]: 11 µM; IC50 [4]: 11 µM
CN1CNC(=O)N[C@@H](Cc2ccccc2)C1=O | – | Not Active | inactive | inactive | inactive | inactive | inactive | –
CN1CN(CC(=O)OC(C)(C)C)C(=O)N[C@@H](Cc2ccccc2)C1=O | > 70% | – | – | – | – | – | – | –
